According to ChEMBL document CHEMBL3774342, “Indole Based Weapons to Fight Antibiotic Resistance: A Structure-Activity Relationship Study” (J Med Chem, 2016):
Converted amounts (≈) assume the structure as drawn.

Assays:
Liver microsome [1] = assay: Drug level in human liver microsomes treated with Ethyl 5-(3-Aminopropoxy)-1-benzyl-2-methyl-(1H)-indole-3-carboxylate at 10 uM preincubated for 5 mins followed by NADPH addition measured after 30 mins by HPLC-MS/MS analysis; type: ADME; settings: 0.5 h
Method in brief: (§1)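 Human liver microsomes at 0.5 mg protein/ml in 100 mM potassium phosphate pH 7.4. Substrate at 10 µM final, pre-incubated 5 min at 37 °C with shaking, then started with 1 mM NADPH. Quenched at 0 and 30 min with cold acetonitrile containing labetalol internal standard. Spun 12000 g, 5 min, 4 °C; supernatant analysed by UHPLC C18 HPLC-MS/MS.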

[2] = molecular target: T1, Quinolone resistance protein NorA (Staphylococcus aureus) (UniProt P0A0J7); assay: Inhibition of NorA efflux pump in Staphylococcus aureus 1199B assessed as reduction in EtBr efflux at 50 uM incubated for 20 mins measured for 5 mins by real-time fluorometric analysis
T1 sequence (whole entry): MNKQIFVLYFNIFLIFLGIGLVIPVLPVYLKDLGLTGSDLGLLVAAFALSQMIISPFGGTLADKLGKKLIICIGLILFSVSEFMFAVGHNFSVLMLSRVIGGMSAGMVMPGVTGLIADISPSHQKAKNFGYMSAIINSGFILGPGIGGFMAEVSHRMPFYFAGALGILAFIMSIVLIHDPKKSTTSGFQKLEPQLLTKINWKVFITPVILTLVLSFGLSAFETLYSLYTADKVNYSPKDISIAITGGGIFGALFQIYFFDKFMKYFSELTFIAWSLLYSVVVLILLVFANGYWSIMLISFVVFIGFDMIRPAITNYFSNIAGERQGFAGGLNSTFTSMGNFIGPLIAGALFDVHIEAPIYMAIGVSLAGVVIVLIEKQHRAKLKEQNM
Method in brief: (§2)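 SA-1199B (norA-overexpressing) grown overnight in cation-supplemented Mueller-Hinton broth, diluted 25-fold and grown at 35 °C to OD600 0.7–0.8. Loaded with EtBr 25 µM plus CCCP 100 µM (final), then resuspended in fresh broth. Fluorescence read at ex 485/em 645 nm for 5 min, ± compound. Efflux inhibition in % relative to untreated cells; screened at 50 µM. IC50 from concentration series; triplicate, two technical replicates each.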

Staphylococcus aureus = assay: Antimicrobial activity against Staphylococcus aureus 1199B by microdilution method; type: functional
Method in brief: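 MIC by broth microdilution following CLSI guidelines against S. aureus SA-1199B, a strain that overexpresses norA. Run on compounds giving at least 80% EtBr efflux inhibition and on selected weaker ones.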

[3] = Metabolic stability in human liver microsomes assessed as compound remaining after at 10 uM preincubated for 5 mins followed by NADPH addition measured after 30 mins by HPLC-MS/MS analysis; type: ADME; settings: read-out: Stability; method in brief: as §1
[4] = molecular target: T2, Quinolone resistance protein NorA (Staphylococcus aureus, UniProt P0A0J7); assay: Inhibition of NorA efflux pump in Staphylococcus aureus 1199B assessed as reduction in EtBr efflux incubated for 20 mins measured for 5 mins by real-time fluorometric analysis; method in brief: as §2
T2 sequence (P0A0J7 whole entry): T1 sequence (whole entry)

[5] = Solubility of the compound in D2O solution at 25 degC by 1H NMR analysis; type: physicochemical
Method in brief: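 1H NMR in D2O at 25 °C with TSP internal standard, following a literature procedure.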

Liver microsome [6] = assay: Drug level in human liver microsomes treated with Ethyl 1-Benzyl-2-methyl-5-(3-(piperazin1-yl)propoxy)-(1H)-indole-3-carboxylate at 10 uM preincubated for 5 mins followed by NADPH addition measured after 30 mins by HPLC-MS/MS analysis; type: ADME; settings: 0.5 h; method in brief: as §1
Liver microsome [7] = assay: Drug level in human liver microsomes treated with Ethyl 1-benzyl-2-methyl-5-(3-(piperidin-1-yl)propoxy)-1H-indole-3-carboxylate at 10 uM preincubated for 5 mins followed by NADPH addition measured after 30 mins by HPLC-MS/MS analysis; type: ADME; settings: 0.5 h; method in brief: as §1
Liver microsome [8] = assay: Drug level in human liver microsomes treated with Ethyl 1-(2-Methoxybenzyl)-2-methyl-5-(3-(piperidin-1-yl)-propoxy)-1H-indole-3-carboxylate at 10 uM preincubated for 5 mins followed by NADPH addition measured after 30 mins by HPLC-MS/MS analysis; type: ADME; settings: 0.5 h; method in brief: as §1

| Structure (SMILES) | inhibition [2] [%] | MIC (Staphylococcus aureus) [µg/mL] | IC50 [4] [µM] | also measured |
| --- | --- | --- | --- | --- |
| Cc1c(C(=O)O)c2cc(OCCCN)ccc2n1Cc1ccccc1 | – | – | – | Drug metabolism (Liver microsome [1]): metabolite_detected |
| CCOC(=O)c1c(C)n(Cc2ccccc2[N+](=O)[O-])c2ccc(OCCCN3CCCCC3)cc12 | 91.8 | > 100 | 6.3 | remaining at 0.5 h, 10 µM [3]: 89%; solubility [5]: 14 µM (≈ 6.71 µg/mL) |
| Cc1c(C(=O)O)c2cc(OCCCN3CCNCC3)ccc2n1Cc1ccccc1 | – | – | – | Drug metabolism (Liver microsome [6]): metabolite_detected |
| CCOC(=O)c1c(C)n(Cc2ccccc2)c2ccc(OCCCNCc3ccccc3)cc12 | 45.4 | – | – | – |
| CCOC(=O)c1c(C)n(Cc2ccccc2)c2ccc(OCCCN3CCCCCC3)cc12 | 77.4 | > 100 | – | – |
| Cc1cc2cc(OCCCN3CCCCC3)ccc2n1Cc1ccccc1 | 95.6 | 0.63 (≈ 1.74 µM) | 6.6 | remaining at 0.5 h, 10 µM [3]: 100%; solubility [5]: 70 µM (≈ 25.4 µg/mL) |
| CCOC(=O)c1c(C)[nH]c2ccc(OCCCN)cc12 | – | – | – | Drug metabolism (Liver microsome [1]): metabolite_detected |
| CCOC(=O)c1c(C)n(Cc2cccc(OC)c2)c2ccc(OCCCN3CCCCC3)cc12 | 77.1 | > 100 | 7.3 | – |
| CCOC(=O)c1c(C)n(Cc2ccccc2)c2ccc(OCC(O)CN)cc12 (stereo unspecified) | 100 | > 100 | 17.1 | – |
| Cc1c(C(=O)O)c2cc(OCCCN3CCCCC3)ccc2n1Cc1ccccc1 | 0 | – | – | Drug metabolism (Liver microsome [7]): metabolite_detected |
| CCOC(=O)c1c(C)n(Cc2ccccc2)c2ccc([N+](=O)[O-])cc12 | 9.1 | – | – | – |
| CCOC(=O)c1c(C)n(Cc2ccccc2)c2ccc(OCCc3ccccc3)cc12 | 4.7 | > 100 | – | – |
| CCOC(=O)c1c(C)n(Cc2ccc(C)cc2)c2ccc(OCCCN3CCCCC3)cc12 | 58.3 | 25 (≈ 55.7 µM) | 6.7 | – |
| CCOC(=O)c1c(C)n(Cc2ccccc2)c2ccc(OC(C)=O)cc12 | 20.4 | – | – | – |
| CCOC(=O)c1c(C)n(Cc2ccccc2)c2ccc(OCCN)cc12 | 67.7 | – | – | – |
| CCOC(=O)c1c(C)n(Cc2ccccc2)c2ccc(OCC(O)CN3CCOCC3)cc12 (stereo unspecified) | 99 | > 100 | 17 | – |
| CCOC(=O)c1c(C)n(Cc2ccc(F)cc2)c2ccc(OCCCN3CCCCC3)cc12 | 91.1 | > 100 | 8.7 | – |
| CCOC(=O)c1c(C)n(Cc2ccc(OC)cc2)c2ccc(OCCCN3CCCCC3)cc12 | 77.7 | > 100 | 7.1 | – |
| CCOC(=O)c1c(C)[nH]c2ccc(OCCCN3CCNCC3)cc12 | – | – | – | Drug metabolism (Liver microsome [6]): metabolite_detected |
| CCOC(=O)Cc1c(C)n(Cc2ccccc2)c2ccc(OCCCN3CCCCCC3)cc12 | 98.4 | 100 (≈ 216 µM) | 6.1 | – |
| CCOC(=O)c1c(C)n(Cc2ccccc2)c2ccc(OCCN3CCOCC3)cc12 | 90.9 | > 100 | 16.8 | – |
| CCOC(=O)c1c(C)n(Cc2ccccc2C)c2ccc(OCCCN3CCCCC3)cc12 | 54 | 25 (≈ 55.7 µM) | 4.8 | – |
| CCOC(=O)c1c(C)n(Cc2cccc(F)c2)c2ccc(OCCCN3CCCCC3)cc12 | 89.7 | > 100 | 6.1 | – |

| Structure (SMILES) | inhibition [2] [%] | MIC (Staphylococcus aureus) [µg/mL] | IC50 [4] [µM] | also measured |
| --- | --- | --- | --- | --- |
| CCOC(=O)c1c(C)n(Cc2ccccc2F)c2ccc(OCCCN3CCCCC3)cc12 | 89 | > 100 | 4.8 | – |
| CCOC(=O)c1c(C)n(Cc2ccccc2)c2ccc(OCC(N)CO)cc12 (stereo unspecified) | 100 | > 100 | 10.4 | – |
| CCOC(=O)c1c(C)n(Cc2ccccc2)c2ccc(O)cc12 | 1 | > 100 | – | – |
| CCOC(=O)c1c(C)n(Cc2ccccc2)c2ccc(OCC(O)CN3CCCCC3)cc12 (stereo unspecified) | 99.3 | > 100 | 5.8 | – |
| CCOC(=O)c1c(C)n(Cc2cccc(C(F)(F)F)c2)c2ccc(OCCCN3CCCCC3)cc12 | 12.9 | > 100 | 14.2 | – |
| CCOC(=O)c1c(C)n(Cc2ccc(C(F)(F)F)cc2)c2ccc(OCCCN3CCCCC3)cc12 | 77.7 | > 100 | 14.1 | – |
| CCOC(=O)c1c(C)n(Cc2ccccc2)c2ccc(OCCCN3CCN(C)CC3)cc12 | 100 | > 100 | 11.9 | – |
| CCOC(=O)c1c(C)n(Cc2ccccc2)c2ccc(OCCN3CCN(C)CC3)cc12 | 99.7 | > 100 | 10.1 | – |
| CCOC(=O)c1c(C)n(Cc2ccccc2)c2ccc(C(F)(F)F)cc12 | 36.6 | – | – | – |
| CCOC(=O)c1c(C)n(Cc2ccc([N+](=O)[O-])cc2)c2ccc(OCCCN3CCCCC3)cc12 | 89.9 | > 100 | 6.5 | – |
| CCOC(=O)c1c(C)n(Cc2ccccc2)c2ccc(OCCN(C)C)cc12 | 98.2 | > 100 | 22.5 | – |
| CCOC(=O)c1c(C)n(Cc2ccccc2)c2ccc(OCCCCN3CCNCC3)cc12 | 71.9 | > 100 | – | – |
| CCOC(=O)c1c(C)n(Cc2ccccc2)c2ccc(OCCN3CCCCC3)cc12 | 100 | > 100 | 11.6 | – |
| CCOC(=O)c1c(C)n(Cc2ccccc2)c2ccc(OCC(CF)N3CCCCC3)cc12 (stereo unspecified) | 38.5 | > 100 | – | – |
| CCOC(=O)c1c(C)n(Cc2ccccc2O)c2ccc(OCCCN3CCCCC3)cc12 | – | – | – | Drug metabolism (Liver microsome [8]): metabolite_detected |
| CCOC(=O)c1c(C)n(Cc2cccc([N+](=O)[O-])c2)c2ccc(OCCCN3CCCCC3)cc12 | 85.1 | > 100 | 4.4 | – |
| CCOC(=O)c1c(C)n(Cc2ccccc2)c2ccc(OCCCN3CCC(F)(F)CC3)cc12 | 25.9 | – | – | – |
| CCOC(=O)c1c(C)n(Cc2cccc(C)c2)c2ccc(OCCCN3CCCCC3)cc12 | 70.9 | 50 (≈ 111 µM) | 6.1 | – |
| CCOC(=O)c1c(C)n(CCc2ccccc2)c2ccc(OCCCN3CCCCC3)cc12 | 99.3 | > 100 | 13.7 | – |
| CCOC(=O)c1c(C)n(Cc2ccccc2)c2ccc(OCC(O)CN3CCCCCC3)cc12 (stereo unspecified) | 92.8 | 100 (≈ 215 µM) | 6.8 | – |
| CCOC(=O)c1c(C)n(Cc2ccccc2)c2ccc(OCCCCN)cc12 | 93.7 | 100 (≈ 263 µM) | 6.7 | – |
| CCOC(=O)c1c(C)n(Cc2ccccc2)c2ccc(OCCCN3CCOCC3)cc12 | 98.6 | > 100 | 10.6 | – |
